Measured values pooled from the literature.
Protocols differ between the studies behind these lines.
Target: Tyrosine-protein kinase Lck (LCK, Homo sapiens, UniProt P06239)

| SMILES | assay | conditions | remaining binding [%] |
| --- | --- | --- | --- |
| COc1ccnn2ncc(-c3ccnc(N(C)C)n3)c12 | binding | 1 µM | 94 |
| CNC(=O)c1ccc(Nc2ncc(C(F)(F)F)c(NCc3nccnc3N(C)S(C)(=O)=O)n2)cc1 | cell-free assay, competition with immobilised ligand | 0.1 µM | 87 |
| COc1ncc2cc3ccccc3nc2c1C#N | binding, competition with immobilised ligand | 5 µM | 93 |
| COc1ccc2cc(OCC3(C(=O)O)CN(C(=O)c4ccc(F)cc4)C3)ccc2c1 | cell-free assay, competition with immobilised ligand | 1 µM | 80 |
| O=C(c1ccc(Nc2ncc(Cl)c(-c3ccc(Cl)s3)n2)cc1)N1CCC(N2CCCC2)CC1 | binding, competition with immobilised ligand | 1 µM | 32 |
| COc1cnc(Nc2cccc(S(N)(=O)=O)c2)nc1N1CCN(c2ccccc2)C(=O)C1 | binding, competition with immobilised ligand | 1 µM | 100 |
| CCCOc1ccc([C@H]2[C@H](C(=O)O)[C@@H](c3ccc4c(c3)OCO4)CN2CC(=O)Nc2c(CC)cccc2CC)cc1 | cell-free assay, competition with immobilised ligand | 1 µM | 100 |
| O=C(c1ccc(Nc2nccc(-c3cc4ccccc4s3)n2)cc1)N1CCC(N2CCCC2)CC1 | binding, competition with immobilised ligand | 1 µM | 34 |
| CCN1CCN(Cc2ccc(C(=O)Nc3ccc(C)c(Oc4ccc5c(c4)CC(=O)N5)c3)cc2C(F)(F)F)CC1 | binding, competition with immobilised ligand | 1 µM | 22 |
| O=C(NCCCN1CCOCC1)c1ccc(Nc2nccc(-c3cc4ccccc4s3)n2)cc1 | binding, competition with immobilised ligand | 1 µM | 76 |
| O=C(NCC1CCOCC1)c1n[nH]cc1NC(=O)c1c(F)cccc1F | binding, competition with immobilised ligand | 1 µM | 100 |
| C[C@H]1CCN(c2nccc(-c3cnn4ncccc34)n2)C1 | binding | 1 µM | 98 |
| N#Cc1ccc(Nc2ccc3[nH]c(=O)[nH]c3c2)c(Cl)c1 | cell-free assay, competition with immobilised ligand | 1 µM | 100 |
| C[C@@H](c1ccc(-n2cnc3c(N)ncnc32)cc1)N1CCc2nn(C)c(Cc3ccccc3)c2C1=O | binding, competition with immobilised ligand | 0.1 µM | 94 |
| F[C@@H]1CCN(c2nccc(-c3cnn4ncccc34)n2)C1 | binding | 1 µM | 100 |
| C=CC(=O)N1CCC(C(=O)NCC(=O)N2CCN(c3nc(-c4cnc(N)nc4C(F)F)nc(N4CCOCC4)n3)CC2)CC1 | binding, competition with immobilised ligand | 1 µM | 90 |
